Experimental data as given in ChEMBL document CHEMBL5661979, “Pharmacological inhibition of BMK1 suppresses tumor growth through promyelocytic leukemia protein” (Cancer Cell, 2010).

What was measured:
[1] = target: Phosphatidylinositol 4-kinase beta (Homo sapiens, UniProt Q9UBF8); experiment: Inhibition of PIK4CB in human HeLa cells lysate at 10 uM pre incubated for 15 mins followed by ADP acyl phosphate probe addition and measured after 10 mins by LC-MS/MS analysis relative to control; assay type: subcellular; conditions: time 25.0 min
[2] = target: T1, Phosphatidylinositol 5-phosphate 4-kinase type-2 alpha (Homo sapiens) (UniProt P48426); experiment: Inhibition of PIP5K2A LIP1 site in human HeLa cells lysate at 50 uM pre incubated for 15 mins followed by ADP acyl phosphate probe addition and measured after 10 mins by LC-MS/MS analysis relative to control; assay type: subcellular; conditions: time 25.0 min
T1 sequence (whole entry): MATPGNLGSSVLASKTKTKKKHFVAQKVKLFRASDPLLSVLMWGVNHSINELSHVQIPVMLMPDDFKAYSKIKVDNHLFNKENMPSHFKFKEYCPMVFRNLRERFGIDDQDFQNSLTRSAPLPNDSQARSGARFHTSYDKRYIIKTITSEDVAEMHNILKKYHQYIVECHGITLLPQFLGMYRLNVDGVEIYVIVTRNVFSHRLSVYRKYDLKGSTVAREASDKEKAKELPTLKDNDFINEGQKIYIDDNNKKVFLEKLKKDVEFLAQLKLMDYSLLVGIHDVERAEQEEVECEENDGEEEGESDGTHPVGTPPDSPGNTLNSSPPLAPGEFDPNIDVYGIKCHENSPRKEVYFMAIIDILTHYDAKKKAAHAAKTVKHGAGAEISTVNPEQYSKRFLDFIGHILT

[3] = target: Ribosomal protein S6 kinase alpha-3 (Homo sapiens, UniProt P51812); experiment: Inhibition of RSK2 domain 2 in human HeLa cells lysate at 50 uM pre incubated for 15 mins followed by ADP acyl phosphate probe addition and measured after 10 mins by LC-MS/MS analysis relative to control; assay type: subcellular; conditions: time 25.0 min
[4] = Inhibition of MAP3K2/MAP3K3 in human HeLa cells lysate at 50 uM pre incubated for 15 mins followed by ADP acyl phosphate probe addition and measured after 10 mins by LC-MS/MS analysis relative to control; conditions: 25 min, condition cancer
[5] = target: Serine/threonine-protein kinase Chk1 (Homo sapiens, UniProt O14757); experiment: Inhibition of CHK1 inactive site in human HeLa cells lysate pre incubated for 15 mins followed by ATP acyl phosphate probe addition and measured after 10 mins by LC-MS/MS analysis; assay type: subcellular
[6] = target: Cyclin-dependent kinase 13 (Homo sapiens, UniProt Q14004); experiment: Inhibition of CHED in human HeLa cells lysate pre incubated for 15 mins followed by ADP acyl phosphate probe addition and measured after 10 mins by LC-MS/MS analysis; assay type: subcellular
Method in brief: (§1)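 KiNativ profiling in HeLa lysate (5 mg/mL total protein). Lysate incubated 15 min with inhibitor at 50, 10, 2, 0.8 or 0 μM. ATP or ADP acylphosphate probe then added (5 μM final) and reacted 10 min. Reaction stopped with urea and analysed by targeted MS, using up to four fragment ions per kinase peptide-probe conjugate. % inhibition taken against untreated lysate. Run in duplicate.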

[7] = target: Mitogen-activated protein kinase 14 (Homo sapiens, UniProt Q16539); experiment: Inhibition of P38a interaction site in human HeLa cells lysate pre incubated for 15 mins followed by ATP acyl phosphate probe addition and measured after 10 mins by LC-MS/MS analysis; assay type: subcellular
[8] = target: Cyclin-dependent kinase 10 (Homo sapiens, UniProt Q15131); experiment: Inhibition of CDK10 in human HeLa cells lysate at 2 uM pre incubated for 15 mins followed by ATP acyl phosphate probe addition and measured after 10 mins by LC-MS/MS analysis relative to control; assay type: subcellular; conditions: time 25.0 min; method in brief: as §1
[9] = target: Serine/threonine-protein kinase B-raf (Homo sapiens, UniProt P15056); experiment: Inhibition of BRAF in human HeLa cells lysate pre incubated for 15 mins followed by ADP acyl phosphate probe addition and measured after 10 mins by LC-MS/MS analysis; assay type: subcellular
Method in brief: (§2)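 KiNativ-type profiling in HeLa lysate (5 mg/mL total protein). Lysate preincubated 15 min with inhibitor at 50, 10, 2, 0.8 or 0 μM, then ATP or ADP acylphosphate probe added (5 μM final) for 10 min. Reaction stopped with urea and analysed by targeted MS, using up to four fragment ions per kinase peptide-probe conjugate. % inhibition calculated against untreated lysate. Duplicate reactions.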

[10] = target: Tyrosine-protein kinase ABL (Homo sapiens, UniProt P00519+P42684); experiment: Inhibition of ABL1/2 in human HeLa cells lysate pre incubated for 15 mins followed by ATP acyl phosphate probe addition and measured after 10 mins by LC-MS/MS analysis; assay type: subcellular
Method in brief: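 HeLa cell lysates (5 mg/mL total protein) were preincubated with inhibitor at 0, 0.8, 2, 10 or 50 μM for 15 min. ATP or ADP acylphosphate probe was then added (5 μM final) for 10 min, and reactions were stopped with urea. Up to four fragment ions per kinase probe-peptide were quantified by targeted MS. % inhibition was taken relative to untreated lysate. Run in duplicate.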

[11] = target: Calcium/calmodulin-dependent protein kinase type 1D (Homo sapiens, UniProt Q8IU85); experiment: Inhibition of CAMK1d in human HeLa cells lysate at 10 uM pre incubated for 15 mins followed by ATP acyl phosphate probe addition and measured after 10 mins by LC-MS/MS analysis relative to control; assay type: subcellular; conditions: time 25.0 min; method in brief: as §2
[12] = target: Serine/threonine-protein kinase ATR (Homo sapiens, UniProt Q13535); experiment: Inhibition of ATR in human HeLa cells lysate at 10 uM pre incubated for 15 mins followed by ATP acyl phosphate probe addition and measured after 10 mins by LC-MS/MS analysis relative to control; assay type: subcellular; conditions: time 25.0 min; method in brief: as §2
[13] = Inhibition of NEK6/7 in human HeLa cells lysate pre incubated for 15 mins followed by ATP acyl phosphate probe addition and measured after 10 mins by LC-MS/MS analysis; assay type: subcellular
[14] = target: Cyclin-dependent kinase 16 (Homo sapiens, UniProt Q00536); experiment: Inhibition of PCTAIRE1 in human HeLa cells lysate pre incubated for 15 mins followed by ADP acyl phosphate probe addition and measured after 10 mins by LC-MS/MS analysis; assay type: subcellular
[15] = target: Focal adhesion kinase 1 (Homo sapiens, UniProt Q05397); experiment: Inhibition of FAK in human HeLa cells lysate at 50 uM pre incubated for 15 mins followed by ADP acyl phosphate probe addition and measured after 10 mins by LC-MS/MS analysis relative to control; assay type: subcellular; conditions: time 25.0 min
[16] = Inhibition of MAP3K2/MAP3K3 in human HeLa cells lysate at 2 uM pre incubated for 15 mins followed by ADP acyl phosphate probe addition and measured after 10 mins by LC-MS/MS analysis relative to control; conditions: 25 min, condition cancer
[17] = Inhibition of PCTAIRE2/ICK in human HeLa cells lysate at 2 uM pre incubated for 15 mins followed by ADP acyl phosphate probe addition and measured after 10 mins by LC-MS/MS analysis relative to control; conditions: 25 min, condition cancer
[18] = target: Ribosomal protein S6 kinase alpha-6 (Homo sapiens) (UniProt Q9UK32); experiment: Inhibition of C-terminal RPS6KA6 kinase domain (unknown origin) assessed as remaining activity at 10 uM by ATP-competition binding assay relative to control
[19] = Toxicity in C57Bl/6 mouse assessed as body weight at 50 mg/kg, ip for 14 days (reference value: 0.2 to 0.208 kg); assay type: organism-based; conditions: in vivo, 336 h, time 14 day

Sequence of Cyclin-dependent kinase 13 (Q14004 whole entry, the tested form may be a part): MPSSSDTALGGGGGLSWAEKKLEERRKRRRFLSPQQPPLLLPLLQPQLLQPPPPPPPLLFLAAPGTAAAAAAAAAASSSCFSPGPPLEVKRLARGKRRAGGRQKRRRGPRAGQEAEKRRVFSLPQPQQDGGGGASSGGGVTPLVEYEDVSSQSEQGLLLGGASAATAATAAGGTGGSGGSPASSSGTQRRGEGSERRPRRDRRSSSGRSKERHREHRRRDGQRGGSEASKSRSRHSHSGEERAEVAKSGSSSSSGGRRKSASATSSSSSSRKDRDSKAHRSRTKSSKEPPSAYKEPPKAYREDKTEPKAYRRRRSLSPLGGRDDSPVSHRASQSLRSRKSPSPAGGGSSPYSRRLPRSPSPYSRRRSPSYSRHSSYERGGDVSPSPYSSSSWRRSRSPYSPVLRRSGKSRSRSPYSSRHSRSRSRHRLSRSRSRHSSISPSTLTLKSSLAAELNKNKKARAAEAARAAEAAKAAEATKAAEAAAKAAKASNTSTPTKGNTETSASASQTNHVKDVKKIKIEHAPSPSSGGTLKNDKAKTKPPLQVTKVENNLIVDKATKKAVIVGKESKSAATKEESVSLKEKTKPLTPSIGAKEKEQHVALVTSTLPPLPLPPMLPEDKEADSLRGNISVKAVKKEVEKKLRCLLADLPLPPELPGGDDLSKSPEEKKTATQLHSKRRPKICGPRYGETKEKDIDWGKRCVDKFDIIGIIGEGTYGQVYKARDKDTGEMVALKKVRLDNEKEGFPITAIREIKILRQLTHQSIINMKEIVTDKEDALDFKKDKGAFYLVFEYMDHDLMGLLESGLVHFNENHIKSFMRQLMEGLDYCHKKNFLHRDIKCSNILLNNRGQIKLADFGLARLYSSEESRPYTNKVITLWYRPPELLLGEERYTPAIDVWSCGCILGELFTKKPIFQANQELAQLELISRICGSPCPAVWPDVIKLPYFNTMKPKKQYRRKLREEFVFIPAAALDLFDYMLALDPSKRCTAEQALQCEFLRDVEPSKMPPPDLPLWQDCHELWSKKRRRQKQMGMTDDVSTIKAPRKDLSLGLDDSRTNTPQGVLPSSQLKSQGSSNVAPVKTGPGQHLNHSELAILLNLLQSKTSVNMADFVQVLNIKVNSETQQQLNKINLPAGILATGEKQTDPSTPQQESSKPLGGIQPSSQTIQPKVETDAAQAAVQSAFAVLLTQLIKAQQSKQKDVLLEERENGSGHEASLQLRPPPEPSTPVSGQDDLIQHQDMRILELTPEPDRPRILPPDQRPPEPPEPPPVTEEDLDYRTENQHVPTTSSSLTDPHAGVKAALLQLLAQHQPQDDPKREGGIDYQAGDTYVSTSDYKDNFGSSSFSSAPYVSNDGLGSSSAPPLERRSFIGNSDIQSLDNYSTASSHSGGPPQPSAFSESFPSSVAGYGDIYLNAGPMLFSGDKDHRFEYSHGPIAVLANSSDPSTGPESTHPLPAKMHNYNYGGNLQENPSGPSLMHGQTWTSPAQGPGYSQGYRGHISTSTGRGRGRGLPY
Sequence of Mitogen-activated protein kinase 14 (Q16539 whole entry): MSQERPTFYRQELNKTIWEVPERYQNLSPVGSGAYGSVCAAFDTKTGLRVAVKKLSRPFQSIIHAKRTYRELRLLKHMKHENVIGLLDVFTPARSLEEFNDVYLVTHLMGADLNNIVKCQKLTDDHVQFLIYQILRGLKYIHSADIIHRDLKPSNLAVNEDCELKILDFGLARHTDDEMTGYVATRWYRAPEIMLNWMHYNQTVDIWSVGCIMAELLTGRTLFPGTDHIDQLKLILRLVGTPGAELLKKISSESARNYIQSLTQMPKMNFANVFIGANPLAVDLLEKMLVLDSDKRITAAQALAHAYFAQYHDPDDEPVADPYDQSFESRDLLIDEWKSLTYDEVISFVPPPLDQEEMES
Sequence of Serine/threonine-protein kinase B-raf (P15056 whole entry, the tested form may be a part): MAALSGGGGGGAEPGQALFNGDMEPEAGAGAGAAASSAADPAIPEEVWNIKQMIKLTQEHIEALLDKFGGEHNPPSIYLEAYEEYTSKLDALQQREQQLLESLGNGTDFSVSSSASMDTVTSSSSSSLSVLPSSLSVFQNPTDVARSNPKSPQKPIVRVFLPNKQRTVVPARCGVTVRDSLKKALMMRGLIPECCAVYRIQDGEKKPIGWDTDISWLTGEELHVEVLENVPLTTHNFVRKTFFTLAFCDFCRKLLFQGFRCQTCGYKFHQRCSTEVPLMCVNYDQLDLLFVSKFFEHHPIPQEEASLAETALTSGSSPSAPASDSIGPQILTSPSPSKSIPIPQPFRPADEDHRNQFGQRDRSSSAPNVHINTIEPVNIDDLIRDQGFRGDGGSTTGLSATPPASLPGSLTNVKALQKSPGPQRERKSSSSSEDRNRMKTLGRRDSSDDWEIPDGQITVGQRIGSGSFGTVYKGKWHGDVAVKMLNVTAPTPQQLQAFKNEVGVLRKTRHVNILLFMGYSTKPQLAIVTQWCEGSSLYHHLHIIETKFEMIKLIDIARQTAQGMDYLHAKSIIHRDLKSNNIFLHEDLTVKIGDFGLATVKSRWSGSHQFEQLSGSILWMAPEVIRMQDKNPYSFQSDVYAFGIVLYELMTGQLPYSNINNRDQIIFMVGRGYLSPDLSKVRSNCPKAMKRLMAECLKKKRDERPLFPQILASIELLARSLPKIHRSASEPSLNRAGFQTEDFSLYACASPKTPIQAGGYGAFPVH
Sequence of Serine/threonine-protein kinase Chk1 (O14757 whole entry): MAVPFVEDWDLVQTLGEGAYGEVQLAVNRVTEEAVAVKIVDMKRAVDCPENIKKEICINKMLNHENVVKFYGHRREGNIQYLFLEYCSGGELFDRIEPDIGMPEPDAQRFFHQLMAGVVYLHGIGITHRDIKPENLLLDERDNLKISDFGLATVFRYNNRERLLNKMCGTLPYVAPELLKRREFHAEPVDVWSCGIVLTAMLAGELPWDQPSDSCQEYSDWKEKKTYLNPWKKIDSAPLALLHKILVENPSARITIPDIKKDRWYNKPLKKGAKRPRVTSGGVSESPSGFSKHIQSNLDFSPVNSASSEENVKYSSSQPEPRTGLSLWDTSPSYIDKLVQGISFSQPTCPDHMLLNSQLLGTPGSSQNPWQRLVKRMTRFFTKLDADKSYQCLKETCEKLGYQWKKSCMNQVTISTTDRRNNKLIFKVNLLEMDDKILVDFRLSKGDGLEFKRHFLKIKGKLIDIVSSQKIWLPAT
Sequence of Ribosomal protein S6 kinase alpha-6 (Homo sapiens) (Q9UK32 whole entry, the tested form may be a part): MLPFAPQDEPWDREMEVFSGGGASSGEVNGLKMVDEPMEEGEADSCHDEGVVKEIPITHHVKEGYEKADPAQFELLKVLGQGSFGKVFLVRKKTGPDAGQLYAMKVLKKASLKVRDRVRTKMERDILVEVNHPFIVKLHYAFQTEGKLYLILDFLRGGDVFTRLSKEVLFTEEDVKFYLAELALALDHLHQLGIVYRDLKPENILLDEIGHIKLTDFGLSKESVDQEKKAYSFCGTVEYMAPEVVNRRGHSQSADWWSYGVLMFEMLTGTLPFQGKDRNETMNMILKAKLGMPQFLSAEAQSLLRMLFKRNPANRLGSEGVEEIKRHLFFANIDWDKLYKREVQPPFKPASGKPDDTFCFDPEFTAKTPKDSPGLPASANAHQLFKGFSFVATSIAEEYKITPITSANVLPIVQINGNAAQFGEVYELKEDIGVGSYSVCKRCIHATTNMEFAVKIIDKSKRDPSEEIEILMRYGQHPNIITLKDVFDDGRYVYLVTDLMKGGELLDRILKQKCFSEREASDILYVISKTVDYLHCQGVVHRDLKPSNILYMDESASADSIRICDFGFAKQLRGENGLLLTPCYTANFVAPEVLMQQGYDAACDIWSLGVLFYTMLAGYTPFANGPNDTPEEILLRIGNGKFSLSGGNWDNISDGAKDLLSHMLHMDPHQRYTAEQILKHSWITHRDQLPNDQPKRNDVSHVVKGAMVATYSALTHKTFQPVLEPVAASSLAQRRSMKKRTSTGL
Sequence of Focal adhesion kinase 1 (Q05397 2-1052 limits assumed): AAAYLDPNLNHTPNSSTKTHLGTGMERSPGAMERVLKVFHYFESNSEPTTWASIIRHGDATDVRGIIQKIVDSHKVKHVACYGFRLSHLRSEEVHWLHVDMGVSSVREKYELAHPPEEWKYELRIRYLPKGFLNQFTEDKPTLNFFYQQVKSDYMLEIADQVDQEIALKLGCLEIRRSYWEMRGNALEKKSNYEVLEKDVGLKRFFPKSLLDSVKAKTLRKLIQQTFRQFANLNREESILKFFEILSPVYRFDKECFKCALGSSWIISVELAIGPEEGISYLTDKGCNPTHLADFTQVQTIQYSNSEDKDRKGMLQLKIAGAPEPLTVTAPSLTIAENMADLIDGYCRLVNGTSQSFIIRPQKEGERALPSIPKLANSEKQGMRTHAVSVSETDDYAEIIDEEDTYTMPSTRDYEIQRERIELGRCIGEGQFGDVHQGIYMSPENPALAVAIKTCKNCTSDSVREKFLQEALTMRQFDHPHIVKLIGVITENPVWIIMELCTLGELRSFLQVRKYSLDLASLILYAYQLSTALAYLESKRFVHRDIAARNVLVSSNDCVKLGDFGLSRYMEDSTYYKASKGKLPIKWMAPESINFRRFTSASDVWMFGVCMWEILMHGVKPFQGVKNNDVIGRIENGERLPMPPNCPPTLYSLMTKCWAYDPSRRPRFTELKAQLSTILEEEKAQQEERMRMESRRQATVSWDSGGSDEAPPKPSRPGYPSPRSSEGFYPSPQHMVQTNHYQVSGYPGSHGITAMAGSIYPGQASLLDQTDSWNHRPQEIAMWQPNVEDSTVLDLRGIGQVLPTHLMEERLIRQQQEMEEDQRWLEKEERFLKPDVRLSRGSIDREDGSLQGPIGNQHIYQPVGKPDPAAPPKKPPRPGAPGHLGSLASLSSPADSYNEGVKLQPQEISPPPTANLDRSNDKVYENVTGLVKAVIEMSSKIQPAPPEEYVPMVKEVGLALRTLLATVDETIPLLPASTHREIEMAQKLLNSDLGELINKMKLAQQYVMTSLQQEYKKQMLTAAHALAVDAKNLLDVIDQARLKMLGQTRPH

CCOc1cc(N2CCC(O)CC2)ccc1Nc1ncc2c(n1)N(C)c1ccccc1C(=O)N2C
inhibition [1]: 1.1%
inhibition [2]: 16.2%
inhibition [3]: 49%
inhibition at 50 µM [4]: -14.5%
IC50 [5]: > 50 µM
IC50 [6]: > 50 µM
IC50 [7]: > 50 µM
inhibition [8]: 3.7%
IC50 [9]: > 50 µM
IC50 [10]: > 50 µM
inhibition [11]: -7.6%
inhibition [12]: 6.7%
IC50 [13]: > 50 µM
IC50 [14]: > 50 µM
inhibition [15]: 58.1%
inhibition at 2 µM [16]: 4.6%
inhibition at 2 µM [17]: 1.2%
Activity [18]: 31%
Activity [19]: 0.02 kg
